Published values from different studies.
Lines come from different studies, so protocols differ.
Observed: metabolic stability
Species: human

SMILES	sample	tested at	pH	half-life [min]
NCc1ccccc1	hepatocytes	5 µM	–	76.3
CC[C@@H]1C=CC(=O)O[C@@H]1C[C@@H](O)[C@H](C)[C@H](O)[C@@H](C)Cc1ccc(F)cc1	liver microsomes	–	–	< 7.7
Cc1cccc(-n2ncc(Cl)c(Cl)c2=O)c1	liver microsomes	–	–	6.6
Cc1ccc(S(=O)(=O)Nc2cccc(-c3nnn[nH]3)c2)cc1C(F)(F)F	liver microsomes	–	–	4
O=C(CC1Cc2ccccc2C1)N[C@H](CN1CCCC1)[C@H](O)c1ccc(OC(F)(F)F)cc1	liver microsomes	1 µM	pH 7.4	84
O=C(N[C@H](Cc1c[nH]c2ccccc12)C(=O)Nc1ccncc1)c1ccc(-c2cc(F)ccc2F)cc1F	liver microsomes	–	–	17
CC(C)(C)c1ccc(O)c(CN(Cc2cc(C(C)(C)C)ccc2O)C2CCC(NC(N)=O)CC2)c1 (stereo not shown)	liver microsomes	1 µM	pH 7.4	39.8
CCS(=O)(=O)Nc1ccc(OCCOCCOCCOCCOc2ccc(NS(=O)(=O)CC)cc2-c2cn(C)c(=O)c3ccccc23)c(-c2cn(C)c(=O)c3ccccc23)c1	liver microsomes	–	–	< 2.3
CC(C)(C)C[C@@H]1N[C@@H](C(=O)N[C@H]2C[C@@](C)(O)C2)[C@H](c2cccc(Cl)c2F)[C@]12C(=O)Nc1cc(Cl)ccc12	liver microsomes	–	–	> 60
Cc1cnc(Nc2ccc(C(=O)NC3CCNCC3)c(F)c2)nc1Nc1cc(NS(=O)(=O)C(C)(C)C)cc(C(=O)NCCOCCOCCOCCC(=O)N2CCC(NC(=O)c3ccc(Nc4ncc(C)c(Nc5ccc(Cl)c(NS(=O)(=O)C(C)(C)C)c5)n4)cc3F)CC2)c1	liver microsomes	–	–	8.2
O=C1CCN(C(=O)Nc2ccc(F)c(Cl)c2)[C@H]2CCCC[C@@H]12 (relative stereo)	liver microsomes	–	–	> 56
O=C(N[C@H](Cc1c[nH]c2ccccc12)C(=O)Nc1ccncc1)c1ccc(-c2ccc(F)c(F)c2)cc1F	liver microsomes	–	–	18
CCOC(=O)NS(=O)(=O)c1sc(CC(C)C)cc1-c1ccc2c(c1)CN(C)C(=O)C2	liver microsomes	1 µM	pH 7.4	7.8
COc1ccc(-c2ocnc2C(=O)NCCCn2cncn2)cc1Cl	liver microsomes	–	–	78.7
O=C(c1ccc(F)cc1)C1CCN(CCn2c(=O)[nH]c3ccccc3c2=O)CC1	liver microsomes	–	–	38.8
CC[C@@H]1C=CC(=O)O[C@@H]1C[C@@H](O)[C@H](C)[C@H](OC)[C@@H](C)Cc1ccccc1	liver microsomes	–	–	5.4
CCOc1ccc2ccc(=O)oc2c1	liver microsomes	1 µM	pH 7.4	10
CCCCOC(=O)NS(=O)(=O)c1sc(CC(C)C)cc1-c1cccc2c1CN(C(C)=O)C2	liver microsomes	1 µM	pH 7.4	15
O=C(OC(C(F)(F)F)C(F)(F)F)N1CCc2ccccc2C1	liver microsomes	–	–	21
O=S(=O)(Nc1cccc(-c2nnn[nH]2)c1)c1ccc(Cl)c2nonc12	liver microsomes	–	–	200
CCOC(=O)NS(=O)(=O)c1sc(CC(C)C)cc1-c1ccc2c(c1)CN(C(C)=O)C2	liver microsomes	1 µM	pH 7.4	7.8
CCNc1nc2c(c(N3CC(=O)Nc4cc(OC)ccc43)n1)CCC2	liver microsomes	–	–	16.7
O=C(NC1CCC1)c1ccc2nc(-c3cccc(NS(=O)(=O)NCCN4CCCCC4)c3)cn2c1	liver microsomes	1 µM	–	21
CN1CCN(C(c2ccccc2)c2ccc(Cl)cc2)CC1 (racemic)	liver microsomes	–	–	> 100
CCCCOC(=O)NS(=O)(=O)c1sc(CC(C)C)cc1-c1ccc2c(c1)CN(C(C)=O)C2	liver microsomes	1 µM	pH 7.4	2.4
O=C(O)Cc1ccccc1Nc1c(Cl)cccc1Cl	hepatocytes	1 µM	–	18.4
CC[C@@H]1C=CC(=O)O[C@@H]1C[C@@H](OC)[C@H](C)[C@H](OC)[C@@H](C)Cc1ccc(F)cc1	liver microsomes	–	–	< 2.3
CC(C)NCC(O)COc1cccc2ccccc12 (stereo not shown)	liver microsomes	1 µM	–	57.8
